Reference: ChEMBL document CHEMBL1138485, “Discovery of inducible nitric oxide synthase (iNOS) inhibitor development candidate KD7332, part 1: Identification of a novel, potent, and selective series of quinolinone iNOS dimerization inhibitors that are orally active in rodent pain models” (J Med Chem, 2009)

Legend:
[1] = molecular target: CYP2D6 (Homo sapiens, UniProt P10635); assay: Inhibition of CYP2D6 at 100 uM; assay type: ADME
[2] = molecular target: T1, CYP1A2 (Homo sapiens, UniProt P05177); assay: Inhibition of CYP1A2 at 100 uM; assay type: ADME
T1 sequence (P05177 whole entry): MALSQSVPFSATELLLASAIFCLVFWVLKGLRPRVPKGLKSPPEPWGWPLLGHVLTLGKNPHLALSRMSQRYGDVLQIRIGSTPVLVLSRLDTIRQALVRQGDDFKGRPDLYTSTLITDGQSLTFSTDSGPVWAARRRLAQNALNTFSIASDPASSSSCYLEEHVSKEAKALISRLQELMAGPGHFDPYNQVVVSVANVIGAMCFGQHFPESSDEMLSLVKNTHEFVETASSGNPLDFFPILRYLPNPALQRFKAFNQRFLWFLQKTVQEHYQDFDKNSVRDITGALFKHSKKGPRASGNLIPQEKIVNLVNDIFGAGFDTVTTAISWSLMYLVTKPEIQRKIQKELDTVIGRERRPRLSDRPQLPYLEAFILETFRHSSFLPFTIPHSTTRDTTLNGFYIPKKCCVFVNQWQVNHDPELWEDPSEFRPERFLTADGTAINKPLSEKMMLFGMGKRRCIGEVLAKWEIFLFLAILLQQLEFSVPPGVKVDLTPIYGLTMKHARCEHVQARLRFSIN

[3] = molecular target: T2, Nitric oxide synthase, inducible (Mus musculus, UniProt P29477); assay: Inhibition of mouse iNOS expressed in HEK293 cells assessed as NO production in by transient transfection assay; assay type: cell-based
T2 sequence (P29477 whole entry): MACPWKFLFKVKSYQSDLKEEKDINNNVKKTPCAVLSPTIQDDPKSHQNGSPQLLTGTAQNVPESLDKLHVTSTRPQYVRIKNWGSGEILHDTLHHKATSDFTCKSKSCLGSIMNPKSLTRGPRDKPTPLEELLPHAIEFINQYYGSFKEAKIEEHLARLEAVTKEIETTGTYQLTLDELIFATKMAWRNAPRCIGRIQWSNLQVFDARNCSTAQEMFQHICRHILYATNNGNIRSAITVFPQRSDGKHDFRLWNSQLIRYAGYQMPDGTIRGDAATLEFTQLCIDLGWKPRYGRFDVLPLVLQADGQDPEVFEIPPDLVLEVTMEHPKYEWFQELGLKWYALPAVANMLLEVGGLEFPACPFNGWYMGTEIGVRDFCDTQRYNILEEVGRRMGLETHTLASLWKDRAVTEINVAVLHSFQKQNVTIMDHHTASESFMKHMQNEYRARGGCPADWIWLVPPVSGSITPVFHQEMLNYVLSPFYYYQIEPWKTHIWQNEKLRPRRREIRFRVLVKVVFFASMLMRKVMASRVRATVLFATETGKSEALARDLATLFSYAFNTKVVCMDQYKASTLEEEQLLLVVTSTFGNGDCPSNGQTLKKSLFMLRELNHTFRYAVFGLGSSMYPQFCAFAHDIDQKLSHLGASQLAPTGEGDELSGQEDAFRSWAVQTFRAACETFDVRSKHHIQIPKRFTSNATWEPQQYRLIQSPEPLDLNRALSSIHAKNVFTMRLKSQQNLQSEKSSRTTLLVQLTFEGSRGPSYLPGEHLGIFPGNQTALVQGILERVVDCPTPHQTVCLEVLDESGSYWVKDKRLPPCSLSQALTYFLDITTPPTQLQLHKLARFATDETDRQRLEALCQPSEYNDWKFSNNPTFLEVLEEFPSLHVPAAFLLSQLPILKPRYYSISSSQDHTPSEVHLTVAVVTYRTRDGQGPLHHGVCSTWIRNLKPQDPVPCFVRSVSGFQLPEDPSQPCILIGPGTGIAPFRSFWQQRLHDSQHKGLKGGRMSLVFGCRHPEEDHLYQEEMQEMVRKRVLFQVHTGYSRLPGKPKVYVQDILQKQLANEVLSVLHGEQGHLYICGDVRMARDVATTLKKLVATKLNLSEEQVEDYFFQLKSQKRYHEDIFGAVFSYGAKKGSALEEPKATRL
Outline: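 HEK293 cells grown to ~70% confluence in DMEM/10% FBS with pen/strep. Cells transiently transfected with 10 µg human or murine iNOS plasmid (Fugene 6), 4 h at 37 °C, 10% CO2. Trypsinized, plated at 5 × 10⁵ cells/mL and dosed at once; 1400W 100 µM final as positive control. After 18 h, NO read as DAN fluorescence (10 µg/mL, 20 min RT, then NaOH). EC50 from 3 runs, 10-point curves, n = 8/point.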

[4] = molecular target: Cytochrome P450 2C9 (Homo sapiens, UniProt P11712); assay: Inhibition of CYP2C9; assay type: ADME
[5] = system: Mus musculus; assay: Reduction of plasma nitrate level in LPS-challenged po dosed BALB/c mouse; assay type: functional
Outline: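 Male Balb/c mice were dosed by oral gavage (90% PEG/5% Tween 80/5% PVP + 90% CMC (0.5% w/v)) at t = 0 h, 30 mg/kg for single-dose lines. LPS 10 mg/kg ip in 0.9% NaCl followed immediately. At 6 h, EDTA plasma was taken for nitrate and drug levels. Nitrate reduction is relative to vehicle; ED50 came from full oral dose-response.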

[6] = Tmax in mouse at 10 mg/kg, po; assay type: ADME, organism-based; parameters: dose 10 mg/kg, route oral; conditions: in vivo
[7] = system: Mus musculus; assay: Antinociceptive activity against formalin-induced phase 2 pain in mouse paw assessed as pain behavior at 100 mg/kg, po pretreated 30 mins before formalin challenge relative to control; assay type: functional
Outline: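 Mice were dosed 100 mg/kg po (PEG/Tween 80/PVP + CMC vehicle) 30 min before 20 µL formalin into the left hind paw. Phase II pain-behavior duration was timed 25–45 min post-injection by a single observer. Results are mean ± SE, n = 5–6 mice, compared to vehicle by one-way ANOVA with post hoc tests.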

[8] = Cmax in mouse at 10 mg/kg, po; assay type: ADME, organism-based; parameters: dose 10 mg/kg, route oral; conditions: in vivo
[9] = system: Mus musculus; assay: Volume of distribution in mouse at 10 mg/kg, po; assay type: ADME, organism-based; parameters: dose 10 mg/kg, route oral; conditions: in vivo
[10] = AUC in mouse at 10 mg/kg, po; assay type: ADME, organism-based; parameters: dose 10 mg/kg, route oral; conditions: plasma
[11] = Half life in mouse at 10 mg/kg, po; assay type: ADME, organism-based; parameters: dose 10 mg/kg, route oral; conditions: in vivo
[12] = Plasma clearance in mouse at 10 mg/kg, po; assay type: ADME, organism-based; parameters: dose 10 mg/kg, route oral
[13] = system: Mus musculus; assay: Antinociceptive activity against acetone-induced chronic constriction injury in mouse paw assessed as duration of pain behavior at 100 mg/kg, po pretreated 30 mins before formalin challenge relative to control; assay type: functional; conditions: in the assay text read “acetone testing” for “formalin challenge”
Outline: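 Mice underwent chronic constriction injury surgery (Bennett and Xie) and recovered 1–2 weeks. After 100 mg/kg po dosing 30 min before testing and 1 h acclimation on a wire mesh platform, 100 µL acetone was applied to the injured plantar hindpaw. Flinching, licking and biting were recorded for 1 min, with reduction relative to vehicle.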

[14] = molecular target: Voltage-gated inwardly rectifying potassium channel KCNH2 (Homo sapiens, UniProt Q12809); assay: Activity at human ERG by patch clamp assay
Sequence of Voltage-gated inwardly rectifying potassium channel KCNH2 (Q12809 whole entry): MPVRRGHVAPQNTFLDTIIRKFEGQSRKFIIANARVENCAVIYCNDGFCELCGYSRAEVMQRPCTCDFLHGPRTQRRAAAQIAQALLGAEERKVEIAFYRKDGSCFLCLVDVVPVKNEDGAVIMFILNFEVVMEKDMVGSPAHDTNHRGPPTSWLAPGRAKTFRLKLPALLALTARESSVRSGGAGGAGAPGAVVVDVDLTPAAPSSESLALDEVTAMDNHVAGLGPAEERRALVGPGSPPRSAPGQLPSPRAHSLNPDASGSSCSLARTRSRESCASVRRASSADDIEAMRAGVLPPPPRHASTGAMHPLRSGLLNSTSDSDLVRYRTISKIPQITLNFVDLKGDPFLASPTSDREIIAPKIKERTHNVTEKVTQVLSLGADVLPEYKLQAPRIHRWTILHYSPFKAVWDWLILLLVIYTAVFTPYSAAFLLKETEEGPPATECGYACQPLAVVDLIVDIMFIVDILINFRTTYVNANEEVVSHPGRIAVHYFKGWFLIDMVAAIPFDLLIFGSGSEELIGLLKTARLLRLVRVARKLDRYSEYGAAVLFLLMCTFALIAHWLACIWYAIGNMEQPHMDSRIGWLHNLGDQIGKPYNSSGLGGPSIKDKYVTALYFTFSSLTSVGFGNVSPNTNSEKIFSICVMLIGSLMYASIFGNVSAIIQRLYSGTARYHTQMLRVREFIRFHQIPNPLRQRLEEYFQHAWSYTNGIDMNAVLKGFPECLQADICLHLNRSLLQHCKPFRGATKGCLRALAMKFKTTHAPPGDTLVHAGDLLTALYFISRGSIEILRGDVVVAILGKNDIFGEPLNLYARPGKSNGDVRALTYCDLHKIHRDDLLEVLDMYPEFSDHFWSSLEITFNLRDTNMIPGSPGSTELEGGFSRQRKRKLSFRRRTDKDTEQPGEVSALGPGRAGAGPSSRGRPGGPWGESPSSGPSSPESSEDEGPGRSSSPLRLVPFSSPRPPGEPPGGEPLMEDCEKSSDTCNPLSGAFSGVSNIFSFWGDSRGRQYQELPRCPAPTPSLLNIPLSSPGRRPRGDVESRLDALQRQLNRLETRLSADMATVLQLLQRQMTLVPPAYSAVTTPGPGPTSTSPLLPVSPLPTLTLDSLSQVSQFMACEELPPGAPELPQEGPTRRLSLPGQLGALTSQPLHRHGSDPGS

Sequence of CYP2D6 (P10635 whole entry): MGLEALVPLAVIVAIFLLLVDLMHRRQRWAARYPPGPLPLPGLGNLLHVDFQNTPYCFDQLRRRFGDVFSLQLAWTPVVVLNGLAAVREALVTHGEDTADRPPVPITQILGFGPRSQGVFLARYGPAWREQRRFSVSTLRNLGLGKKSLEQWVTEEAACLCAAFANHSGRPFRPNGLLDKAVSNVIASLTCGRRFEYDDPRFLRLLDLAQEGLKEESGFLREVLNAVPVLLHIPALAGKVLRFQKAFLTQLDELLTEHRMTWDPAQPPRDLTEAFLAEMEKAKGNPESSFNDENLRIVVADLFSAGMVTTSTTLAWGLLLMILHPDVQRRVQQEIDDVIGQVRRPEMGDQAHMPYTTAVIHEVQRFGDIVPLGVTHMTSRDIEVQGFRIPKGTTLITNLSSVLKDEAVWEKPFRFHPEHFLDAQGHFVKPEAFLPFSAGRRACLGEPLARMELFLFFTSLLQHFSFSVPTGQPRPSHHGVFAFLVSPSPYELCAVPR
Sequence of Cytochrome P450 2C9 (P11712 whole entry): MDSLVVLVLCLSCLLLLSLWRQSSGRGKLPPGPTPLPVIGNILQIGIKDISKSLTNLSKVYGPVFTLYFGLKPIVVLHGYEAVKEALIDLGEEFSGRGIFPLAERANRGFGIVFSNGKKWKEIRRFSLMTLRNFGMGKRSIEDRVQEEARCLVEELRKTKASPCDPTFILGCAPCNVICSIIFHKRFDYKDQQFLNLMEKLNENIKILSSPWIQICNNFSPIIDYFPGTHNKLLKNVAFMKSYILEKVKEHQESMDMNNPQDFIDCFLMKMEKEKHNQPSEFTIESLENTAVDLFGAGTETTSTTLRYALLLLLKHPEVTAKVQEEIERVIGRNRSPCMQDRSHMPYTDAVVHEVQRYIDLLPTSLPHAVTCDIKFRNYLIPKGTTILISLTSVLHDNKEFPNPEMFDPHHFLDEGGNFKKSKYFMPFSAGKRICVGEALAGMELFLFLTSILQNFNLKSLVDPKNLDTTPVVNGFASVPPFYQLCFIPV

| SMILES | inhibition at 100 µM [1] [%] | inhibition at 100 µM [2] [%] | EC50 [3] [µM] | EC50 [4] [µM] | ED50 [5] [mg/kg] | Tmax [6] [min] | Activity [7] [%] | Cmax [8] [µM] | Vdss [9] [L/kg] | AUC [10] [µg·h/mL] | half-life [11] [min] | CL/F [12] [L/h/kg] | Activity [13] [%] | EC50 [14] [µM] |
| --- | --- | --- | --- | --- | --- | --- | --- | --- | --- | --- | --- | --- | --- | --- |
| Cc1ncsc1C(=O)N(Cc1cc(=O)[nH]c2c(F)c(F)ccc12)c1cccc(Cl)c1 | < 50 |  | 0.032 | 22 | 13 |  |  |  |  |  |  |  |  |  |
| Cc1ncsc1C(=O)N(Cc1c[n+]([O-])cc2c(F)c(F)ccc12)c1cccc(Cl)c1 | < 50 | < 50 | 0.074 | 55 |  |  |  |  |  |  |  |  |  |  |
| Cn1cncc1C(=O)N(Cc1cc(=O)[nH]c2c(F)c(F)ccc12)c1cccc(Cl)c1 |  |  | 0.014 | 25 | 5 | 15 | 65 | 2.2 | 1.1 | 0.52 | 66 | > 6 |  | 8 |
| CC1=C(C(=O)N(Cc2cc(=O)[nH]c3c(F)c(F)ccc23)c2cccc(Cl)c2)CNCC1 | < 50 | < 50 | 0.057 |  | 16 |  |  |  |  |  |  |  |  |  |

Now from value to molecule, other results behind:

| inhibition at 100 µM [1] [%] | inhibition at 100 µM [2] [%] | SMILES | EC50 [3] [µM] | EC50 [4] [µM] | ED50 [5] [mg/kg] | Tmax [6] [min] | Activity [7] [%] | Cmax [8] [µM] | Vdss [9] [L/kg] | AUC [10] [µg·h/mL] | half-life [11] [min] | CL/F [12] [L/h/kg] | Activity [13] [%] | EC50 [14] [µM] |
| --- | --- | --- | --- | --- | --- | --- | --- | --- | --- | --- | --- | --- | --- | --- |
| < 50 | < 50 | CC(C)C(=O)N(Cc1cc(=O)[nH]c2c(F)cccc12)c1cccc(Cl)c1 | 2.7 |  |  |  |  |  |  |  |  |  |  |  |
| < 50 | < 50 | Cc1ncsc1C(=O)N(Cc1cc(=O)[nH]c2c(F)cccc12)c1cccc(Cl)c1 | 0.12 | 33 | 10 | 30 | 40 | 1.4 | 1.6 | 0.45 | 54 | > 6 | 45 |  |
